Test results published in ChEMBL document CHEMBL5712922, “Synergistic effects of type I PRMT and PARP inhibitors against non-small cell lung cancer cells” (Clin Epigenetics, 2021).
Where a name gives a salt, the structure may show the parent alone.

Tests used:
A549 [1] = assay: Antiproliferative against human A549 cells assessed as viable cells pretreated with MS023 for 24 hrs followed by compound addition at 10 uM measured after for 24 hrs relative to control; conditions: A549, 24 h, read-out: Activity
A549 [2] = assay: Synergistic antiproliferative activity against human A549 cells pretreated with MS023 for 24 hrs followed by compound addition at 10 uM measured after for 24 hrs relative to control; format: functional
Outline: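 A549 seeded 20K/well; next day 16.5 μM MS023 or DMSO for 24 h, then 181 epigenetic library drugs at 10 μM for 24 h. Viability by Viacount flow cytometry after trypsinization; heat-killed well as total death control. Synergy Index = (monotherapy viability × MS023 viability effect)/combination viability; also synergy percentage (1 − 1/SI)×100.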

`O=C(O)c1ccc(CN2CCC(CN[C@@H]3C[C@H]3c3ccccc3)CC2)cc1` was tested, and the viability at 10 µM (A549 [1]) was 54.2%.
With `CCN(CC)C(=O)/C(C#N)=C/c1cc(O)c(O)c([N+](=O)[O-])c1` [ENTACAPONE] the viability at 10 µM (A549 [1]) was 54.2%.
With `CCC(CC)(NC(=O)C(C)C)C(=O)N[C@@H](CCCNC(=N)N)C(=O)NC1(C(=O)NC(c2ccc(F)cc2)c2ccc(F)cc2)CCCC1` the viability at 10 µM (A549 [1]) was 54.2%.
`Cc1nc(C(=O)NCC(=O)O)c(O)c2ccc(Oc3ccccc3)cc12` [ROXADUSTAT] was tested, and the viability at 10 µM (A549 [1]) was 54.2%.
For `COc1cc2ncnc(Nc3ccc(O)c(Br)c3)c2cc1OC`, the viability at 10 µM (A549 [1]) was 54.2%.
In the case of `O=C(c1cc(Cc2n[nH]c(=O)c3ccccc23)ccc1F)N1CCN(C(=O)C2CC2)CC1` [OLAPARIB], the Activity (A549 [2]) is reported as 48% and the viability at 10 µM (A549 [1]) is reported as 54.2%.
Work on `CN1CCc2c(c3ccccc3n2Cc2ccc(C(=O)NO)cc2)C1` yielded a viability at 10 µM (A549 [1]) of 54.2%.
`CC(/C=C/C(=O)NO)=C\[C@@H](C)C(=O)c1ccc(N(C)C)cc1` [TRICHOSTATIN] gave a viability at 10 µM (A549 [1]) of 54.2%.
Work on `O=C(CCCCCN1C(=O)c2cccc3cccc(c23)C1=O)NO` yielded a viability at 10 µM (A549 [1]) of 54.2%.
`COC(=O)c1ccc2c(c1)nc(NC(=O)c1ccccc1)n2CCCc1ccccc1` gave a viability at 10 µM (A549 [1]) of 54.2%.
`O=C(c1ccc(Cl)cc1Cl)n1nnc2ccccc21` gave a viability at 10 µM (A549 [1]) of 54.2%.
With `O=C(Nc1cccc(Cl)c1)Nc1ncc(CCNc2ncnc3ccsc23)s1` [SNS-314 MESYLATE] the viability at 10 µM (A549 [1]) was 54.2%.
Molecule `O=C(/C=C/c1ccc(CN(CCO)CCc2c[nH]c3ccccc23)cc1)NO` [DACINOSTAT] has a viability at 10 µM (A549 [1]) of 54.2%.
`NC(=O)C1CCCc2c1[nH]c1ccc(Cl)cc21` (stereo not drawn) gave a viability at 10 µM (A549 [1]) of 54.2%.
Molecule `COc1cc2nc(N3CCCN(C)CC3)nc(NC3CCN(Cc4ccccc4)CC3)c2cc1OC` has a viability at 10 µM (A549 [1]) of 54.2%.
`CC(=O)N1c2ccc(-c3ccc(C(=O)O)cc3)cc2[C@H](Nc2ccc(Cl)cc2)C[C@@H]1C` showed a viability at 10 µM (A549 [1]) of 54.2%.
Molecule `Cc1cc(Nc2nc(N[C@@H](C)c3ncc(F)cn3)ncc2Cl)[nH]n1` [AZD-1480] has a viability at 10 µM (A549 [1]) of 54.2%.
